The source of these data is ChEMBL document CHEMBL1914393, “Chemical scaffolds with structural similarities to siderophores of nonribosomal peptide-polyketide origin as novel antimicrobials against Mycobacterium tuberculosis and Yersinia pestis” (Bioorg Med Chem Lett, 2011).

Experiment [1] has as its system Yersinia pestis. Description: Antimicrobial activity against Yersinia pestis KIM6-2082.1+ in PMHD medium after 26 hrs by spectrophotometric analysis. Format: functional, organism-based.
The test system of experiment [2] is Mycobacterium tuberculosis. As to the kind of experiment: Ratio of MIC90 for Mycobacterium tuberculosis H37Rv in GASTD medium supplemented with 100 uM FeCl3 to MIC90 for Mycobacterium tuberculosis H37Rv in Fe-deficient GASTD medium. The class given is functional. A digest of the protocol:
(§1)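 Virulent H37Rv, twofold microdilution in iron-limiting GASTD or GASTD plus 100 μM FeCl3, started at OD600 0.001 from deferrated stocks. Compounds were added in DMSO (0.5% final) up to 500 μM or the solubility limit. Cultures sat stationary for 10 days at 37 °C, read at OD600. IC50 from sigmoidal fits to triplicates; MIC90 is the lowest concentration giving ≥90% inhibition versus DMSO controls. Ratios are +Fe/GASTD.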

For experiment [3], the system named is Mycobacterium tuberculosis. As to the kind of experiment: Bactericidal activity against Mycobacterium tuberculosis H37Rv in GASTD medium at 2 times MIC after 30 days by colony counting. Format: functional, organism-based. Put shortly:
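Duplicate GASTD cultures were treated and incubated as in the growth assay (37 °C, 10 days), then serial 10-fold dilutions were plated on Middlebrook 7H11. Colonies were counted after 30 days at 37 °C and reported as CFU/mL. Bactericidal was defined as >99% killing relative to inoculum.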

In experiment [4] the test system is Mycobacterium tuberculosis. As to the kind of experiment: Antimicrobial activity against Mycobacterium tuberculosis H37Rv in GASTD medium supplemented with 100 uM FeCl3 after 10 days by spectrophotometric analysis. Format: functional, organism-based. Conditions: 240 h. A digest of the protocol: as §1
Experiment [5] relates to Yersinia pestis. Description: Antimicrobial activity against Yersinia pestis KIM6-2082.1+ in PMHD medium supplemented with 100 uM FeCl3 after 26 hrs by spectrophotometric analysis. Format: functional, organism-based.
The subject of experiment [6] is Mycobacterium tuberculosis. As to the kind of experiment: Ratio of IC50 for Mycobacterium tuberculosis H37Rv in GASTD medium supplemented with 100 uM FeCl3 to IC50 for Mycobacterium tuberculosis H37Rv in Fe-deficient GASTD medium. Format: functional. Put shortly:
as §1

For experiment [7], the system named is Mycobacterium tuberculosis. Description: Antimicrobial activity against Mycobacterium tuberculosis H37Rv in GASTD medium after 10 days by spectrophotometric analysis. The class given is functional, organism-based. Conditions: 240 h. A digest of the protocol: as §1
For experiment [8], the system named is Yersinia pestis. Description: Ratio of IC50 for Yersinia pestis KIM6-2082.1+ in PMHD medium supplemented with 100 uM FeCl3 to IC50 for Yersinia pestis KIM6-2082.1+ in Fe-deficient PMHD medium. Format: functional.

Converted amounts (≈) assume the structure as drawn. The source made the active and inactive calls.

`NC(=O)N1N=C(c2ccccc2O)C[C@H]1c1ccccc1O`: the IC50 in experiment [1] is greater than 250 µM; in experiment [4] it was 64 µM; in experiment [5], greater than 250 µM; in experiment [7], 77 µM. The MIC90 in experiment [1] is greater than 250 µM; in experiment [4], 104 µM (≈ 30.9 µg/mL); in experiment [5], greater than 250 µM; in experiment [7], 208 µM (≈ 61.8 µg/mL). Also, in experiment [2], the Ratio is listed as 0.5. In experiment [3], the outcome was Active. The “Ratio IC50” value in experiment [6] was 1.
As to `CC(=O)N1N=C(c2ccccc2O)C[C@H]1c1ccccc1O`, the IC50 in experiment [1] is greater than 31 µM; in experiment [4], greater than 16 µM; in experiment [5], greater than 31 µM; in experiment [7], greater than 31 µM. The MIC90 in experiment [1] is greater than 31 µM; in experiment [4] it was greater than 16 µM; in experiment [5], greater than 31 µM; in experiment [7], greater than 32 µM.
As for `O=C(c1ccccc1)N1N=C(c2ccccc2O)C[C@H]1c1ccc(O)cc1`, the IC50 was greater than 31 µM in experiment [1], greater than 16 µM in experiment [4], greater than 16 µM in experiment [5] and greater than 63 µM in experiment [7]. For the same compound, the MIC90 was greater than 31 µM in experiment [1], greater than 63 µM in experiment [4], greater than 16 µM in experiment [5] and greater than 63 µM in experiment [7].
As for `O=C(NO)N/N=C/c1ccc(O)cc1`, the IC50 in experiment [1] is greater than 250 µM; in experiment [4], 40 µM; in experiment [5] it was greater than 250 µM; in experiment [7] it was 97 µM. For the same compound, the MIC90 is greater than 250 µM in experiment [1], 97 µM (≈ 18.9 µg/mL) in experiment [4], greater than 250 µM in experiment [5] and 146 µM (≈ 28.5 µg/mL) in experiment [7]. Moreover, in experiment [2], the Ratio was 1. Further, in experiment [3], the outcome was Active. Moreover, in experiment [6], the “Ratio IC50” value came to 0.4.
As for `O=C(NO)N/N=C/c1ccccc1O`, the IC50 in experiment [1] was greater than 16 µM; in experiment [4] it was greater than 16 µM; in experiment [5], greater than 4 µM; in experiment [7] it was greater than 16 µM. Further, the MIC90 in experiment [1] was greater than 16 µM; in experiment [4], greater than 16 µM; in experiment [5], greater than 4 µM; in experiment [7], greater than 16 µM.
With `O=C(c1ccncc1)N1N=C(c2ccccc2O)C[C@H]1c1ccccc1O`, the IC50 in experiment [1] is greater than 16 µM; in experiment [4] it was 8 µM; in experiment [5], greater than 16 µM; in experiment [7], 8 µM. The MIC90 in experiment [1] was greater than 16 µM; in experiment [4], 16 µM (≈ 5.75 µg/mL); in experiment [5], greater than 16 µM; in experiment [7], 16 µM (≈ 5.75 µg/mL). Besides, in experiment [2], the Ratio was 1. Also, the result in experiment [3] was Active. Also, the “Ratio IC50” value in experiment [6] worked out at 1.
For the compound `C/C(=N\NC(=O)NO)c1ccccc1O`, the IC50 in experiment [1] is greater than 4 µM; in experiment [4], greater than 8 µM; in experiment [5] it was greater than 2 µM; in experiment [7], greater than 8 µM. In addition, the MIC90 was greater than 4 µM in experiment [1], greater than 8 µM in experiment [4], greater than 2 µM in experiment [5] and greater than 8 µM in experiment [7].
In the case of `CC(=O)N1N=C(c2ccccc2O)C[C@H]1c1ccc(O)cc1`, the IC50 in experiment [1] is greater than 16 µM; in experiment [4], greater than 8 µM; in experiment [5], greater than 16 µM; in experiment [7] it was greater than 8 µM. Besides, the MIC90 in experiment [1] was greater than 16 µM; in experiment [4], greater than 8 µM; in experiment [5] it was greater than 16 µM; in experiment [7], greater than 8 µM.
`N=C(NO)N/N=C/c1ccc(O)cc1`: the IC50 in experiment [1] is greater than 500 µM; in experiment [4], 43 µM; in experiment [5], greater than 500 µM; in experiment [7] it was 43 µM. Further, the MIC90 in experiment [1] was greater than 500 µM; in experiment [4], 132 µM (≈ 25.6 µg/mL); in experiment [5], greater than 500 µM; in experiment [7], 222 µM (≈ 43.1 µg/mL). Besides, the Ratio in experiment [2] is 1. The outcome in experiment [3] was Active. In addition, the “Ratio IC50” value in experiment [6] turned out to be 1.
On to `NNC(=O)c1ccncc1` [ISONIAZID], for which the Ratio in experiment [2] turned out to be 1. In addition, the result in experiment [3] was Active. In experiment [4], this compound showed an IC50 of 0.09 µM and an MIC90 of 0.2 µM (≈ 0.0274 µg/mL). Moreover, the “Ratio IC50” value in experiment [6] is on record as 1. Moreover, in experiment [7], half-maximal inhibition (IC50) required 0.07 µM and the MIC90 worked out at 0.2 µM (≈ 0.0274 µg/mL).
For the compound `C/C(=N\NC(=O)NO)c1ccc(O)cc1`, the half-inhibitory concentration (IC50) in experiment [1], in experiment [4], in experiment [5] and in experiment [7] was greater than 500 µM each time. In addition, the MIC90 in experiment [1], in experiment [4], in experiment [5] and in experiment [7] was greater than 500 µM each time.
In the case of `NC(=O)N1N=C(c2ccccc2O)C[C@H]1c1ccc(O)cc1`, the IC50 in experiment [1] is greater than 31 µM; in experiment [4], greater than 32 µM; in experiment [5] it was greater than 31 µM; in experiment [7] it was greater than 63 µM. The MIC90 in experiment [1] is greater than 31 µM; in experiment [4], greater than 63 µM; in experiment [5] it was greater than 31 µM; in experiment [7], greater than 63 µM.
On to `O=C(NO)N1N=C(c2ccccc2O)C[C@H]1c1ccccc1O`, for which the IC50 was 8 µM in experiment [1], greater than 32 µM in experiment [4], greater than 31 µM in experiment [5] and 54 µM in experiment [7]. The MIC90 in experiment [1] was greater than 31 µM; in experiment [4] it was greater than 31 µM; in experiment [5], greater than 31 µM; in experiment [7], greater than 63 µM. For the same compound, in experiment [8], the “Ratio IC50” value was greater than 4.
For `O=S(=O)(c1ccccc1)N1N=C(c2ccccc2O)C[C@H]1c1ccccc1O`, the IC50 in experiment [1] was 8 µM; in experiment [4], greater than 16 µM; in experiment [5] it was greater than 31 µM; in experiment [7] it was greater than 63 µM. The MIC90 in experiment [1] is greater than 31 µM; in experiment [4], greater than 31 µM; in experiment [5] it was greater than 31 µM; in experiment [7], greater than 63 µM. In experiment [8], the “Ratio IC50” value is given as greater than 4.
As for `Cc1ccc(S(=O)(=O)N2N=C(c3ccccc3O)C[C@H]2c2ccc(O)cc2)cc1`, the IC50 in experiment [1] is greater than 31 µM; in experiment [4], greater than 31 µM; in experiment [5], greater than 16 µM; in experiment [7], greater than 63 µM. Moreover, the MIC90 in experiment [1] is greater than 31 µM; in experiment [4], greater than 31 µM; in experiment [5], greater than 16 µM; in experiment [7], greater than 63 µM.
Turning to `Cc1ccc(S(=O)(=O)N2N=C(c3ccccc3O)C[C@H]2c2ccccc2O)cc1`, the IC50 in experiment [1] is greater than 31 µM; in experiment [4], greater than 31 µM; in experiment [5], greater than 16 µM; in experiment [7], greater than 63 µM. The MIC90 in experiment [1] was greater than 31 µM; in experiment [4] it was greater than 31 µM; in experiment [5], greater than 16 µM; in experiment [7], greater than 63 µM.
For the compound `O=C(c1ccncc1)N1N=C(c2ccccc2O)C[C@H]1c1ccc(O)cc1`, the IC50 is greater than 8 µM in experiment [1], greater than 4 µM in experiment [4], greater than 8 µM in experiment [5] and greater than 8 µM in experiment [7]. In addition, the MIC90 in experiment [1] was greater than 8 µM; in experiment [4], greater than 4 µM; in experiment [5], greater than 8 µM; in experiment [7], greater than 8 µM.
Regarding `N=C(N)N1N=C(c2ccccc2O)C[C@H]1c1ccc(O)cc1`, the IC50 in experiment [1] was greater than 125 µM; in experiment [4], 26 µM; in experiment [5], greater than 63 µM; in experiment [7], 31 µM. Further, the MIC90 in experiment [1] is greater than 125 µM; in experiment [4], 76 µM (≈ 22.5 µg/mL); in experiment [5], greater than 63 µM; in experiment [7], 125 µM (≈ 37 µg/mL). Further, the Ratio in experiment [2] stood at 1. Further, in experiment [3], the outcome was Active. The “Ratio IC50” value in experiment [6] is 1.
Turning to `O=S(=O)(c1ccccc1)N1N=C(c2ccccc2O)C[C@H]1c1ccc(O)cc1`, the concentration for half-maximal inhibition (IC50) was greater than 16 µM in experiment [1], greater than 31 µM in experiment [4], greater than 31 µM in experiment [5] and greater than 63 µM in experiment [7]. The MIC90 in experiment [1] was greater than 16 µM; in experiment [4], greater than 31 µM; in experiment [5] it was greater than 31 µM; in experiment [7] it was greater than 63 µM.
Take `O=C(c1ccccc1)N1N=C(c2ccccc2O)C[C@H]1c1ccccc1O`: the IC50 in experiment [1] is greater than 31 µM; in experiment [4], 98 µM; in experiment [5], greater than 63 µM; in experiment [7] it was 84 µM. In addition, the MIC90 was greater than 31 µM in experiment [1], greater than 500 µM in experiment [4], greater than 63 µM in experiment [5] and greater than 500 µM in experiment [7]. Besides, the “Ratio IC50” value in experiment [6] is given as 1.
As to `NC(=S)N1N=C(c2ccccc2O)C[C@H]1c1ccccc1O`, the IC50 is 181 µM in experiment [1], 50 µM in experiment [4], greater than 63 µM in experiment [5] and 53 µM in experiment [7]. For the same compound, the MIC90 in experiment [1] is greater than 250 µM; in experiment [4] it was 125 µM (≈ 39.2 µg/mL); in experiment [5], greater than 63 µM; in experiment [7] it was 125 µM (≈ 39.2 µg/mL). Moreover, in experiment [2], the Ratio turned out to be 1. Moreover, the result in experiment [3] was Active. Also, the “Ratio IC50” value in experiment [6] is reported as 1.

The term IC50 denotes the concentration that gives 50% inhibition. One may read the MIC90 as the lowest concentration that inhibits either 90% of growth or 90% of the strains tested, depending on the study. Lower therefore signals greater potency.
